The values that follow come from ChEMBL document CHEMBL4351015, “Design, synthesis and biological evaluation of 3-(imidazo[1,2-a]pyrazin-3-ylethynyl)-2-methylbenzamides as potent and selective pan-tropomyosin receptor kinase (TRK) inhibitors” (Eur J Med Chem, 2019).

What is called inhibition is the drop in the measured response relative to a control, in per cent. The term pIC50 denotes −log10 of the IC50, conventionally taken in molar units.

Structures are written as SMILES. pIC50: −log10 of the molar value.

Series [1] is described as follows: Drug concentration in Sprague-Dawley rat brain at 25 mg/kg, po administered via gavage incubated for 2 hrs by LC/MS-MS analysis. Format: ADME, organism-based. The following applies: read-out: Ct.
Series [2] relates to SH-SY5Y. Nature of the series: Inhibition of cell migration in human SH-SY5Y cells transfected with TrkB (unknown origin) assessed as reduction in BDNF-induced wound closure at 200 nM incubated for 24 hrs by bright field microscopy relative to control. Format: functional. A digest of the protocol: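 SH-SY5Y-TrkB monolayers were grown to near confluence and scratched with a pipette tip, then washed with PBS. Cells were incubated 24 h in MEM/F-12 with 2% FBS, with or without BDNF 10 ng/mL and with compound. Three random fields were imaged by bright-field microscopy and % wound closure was measured. Run three times, each in triplicate.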

Series [3] deals with T1, BDNF/NT-3 growth factors receptor (Homo sapiens, UniProt Q16620). Nature of the series: Inhibition of BDNF-induced TrkB (unknown origin) activation transfected in human SH-SY5Y cells assessed as decrease in Erk phosphorylation incubated for 6 hrs followed by BDNF addition further incubated for 30 mins by Western blot analysis. Format: cell-based. A digest of the protocol:
(§1)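 SH-SY5Y-TrkB stable transfectants were pretreated with 0–2.0 µM compound for 6 h, then given BDNF 10 ng/mL or none for 30 min. Lysates were run on 8–12% SDS-PAGE, blotted to PVDF and blocked in 5% BSA. Primary antibodies were applied overnight at 4 °C, then HRP secondary, with ECL detection. Phospho and total TrkB, PLC-γ1, Akt (Ser473, Thr308) and Erk were probed, with GAPDH as control.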
Background: A western blot detects proteins with antibodies after separation by electrophoresis.

Series [4] relates to SH-SY5Y. Nature of the series: Inhibition of BDNF-induced cell migration in human SH-SY5Y cells transfected with TrkB (unknown origin) incubated for 24 hrs by crystal violet staining microscopy based transwell assay. Format: functional. The method, boiled down: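 Transwell migration: 1.5 X 10⁶ SH-SY5Y-TrkB cells in FBS-free medium containing 0, 8, 40 or 200 nM compound went in the top chamber. The bottom chamber held complete medium with or without BDNF 10 ng/mL. After 24 h at 37 °C, cells were methanol-fixed and stained with 0.25% crystal violet, and non-migrated cells were removed. Cells were counted in six random fields at 200X; mean of three independent experiments.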

Series [5] in a line: Drug concentration in Sprague-Dawley rat brain at 25 mg/kg, po administered via gavage incubated for 8 hrs by LC/MS-MS analysis. Format: ADME, organism-based. The following applies: read-out: Ct.
The nature of series [6]: Plasma concentration in Sprague-Dawley rat at 25 mg/kg, po administered via gavage incubated for 2 hrs by LC/MS-MS analysis. Format: ADME, organism-based.
For series [7], the system named is SH-SY5Y. Nature of the series: Inhibition of BDNF-induced cell invasion in human SH-SY5Y cells transfected with TrkB (unknown origin) at 8 nM incubated for 24 hrs by crystal violet staining microscopy-based matrigel assay relative to control. Format: functional. A digest of the protocol: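 Invasion through Matrigel chambers: 1.5 X 10⁶ SH-SY5Y-TrkB cells in FBS-free medium with 0, 8, 40 or 200 nM compound were placed on top. Complete medium with or without BDNF 10 ng/mL went below. After 24 h at 37 °C, cells were fixed in methanol and stained with 0.25% crystal violet, and top-surface cells were removed. Six random fields were counted at 200X; mean of three independent experiments.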

The nature of series [8]: Ratio of drug concentration in brain to blood of Sprague-Dawley rat at 25 mg/kg, po administered via gavage incubated for 0.5 hrs by LC/MS-MS analysis. It counts as ADME, organism-based. The following applies: brain and blood, read-out: BBR.
Series [9] deals with High affinity nerve growth factor receptor (Homo sapiens, UniProt P04629). Nature of the series: Inhibition of recombinant human His-tagged TrkA catalytic domain (441 to 796 residues) expressed in baculovirus expression system using tyr 01 as substrate incubated for 1 hr by Z'-Lyte assay.
High affinity nerve growth factor receptor, sequence (P04629 whole entry, the tested form may be a part): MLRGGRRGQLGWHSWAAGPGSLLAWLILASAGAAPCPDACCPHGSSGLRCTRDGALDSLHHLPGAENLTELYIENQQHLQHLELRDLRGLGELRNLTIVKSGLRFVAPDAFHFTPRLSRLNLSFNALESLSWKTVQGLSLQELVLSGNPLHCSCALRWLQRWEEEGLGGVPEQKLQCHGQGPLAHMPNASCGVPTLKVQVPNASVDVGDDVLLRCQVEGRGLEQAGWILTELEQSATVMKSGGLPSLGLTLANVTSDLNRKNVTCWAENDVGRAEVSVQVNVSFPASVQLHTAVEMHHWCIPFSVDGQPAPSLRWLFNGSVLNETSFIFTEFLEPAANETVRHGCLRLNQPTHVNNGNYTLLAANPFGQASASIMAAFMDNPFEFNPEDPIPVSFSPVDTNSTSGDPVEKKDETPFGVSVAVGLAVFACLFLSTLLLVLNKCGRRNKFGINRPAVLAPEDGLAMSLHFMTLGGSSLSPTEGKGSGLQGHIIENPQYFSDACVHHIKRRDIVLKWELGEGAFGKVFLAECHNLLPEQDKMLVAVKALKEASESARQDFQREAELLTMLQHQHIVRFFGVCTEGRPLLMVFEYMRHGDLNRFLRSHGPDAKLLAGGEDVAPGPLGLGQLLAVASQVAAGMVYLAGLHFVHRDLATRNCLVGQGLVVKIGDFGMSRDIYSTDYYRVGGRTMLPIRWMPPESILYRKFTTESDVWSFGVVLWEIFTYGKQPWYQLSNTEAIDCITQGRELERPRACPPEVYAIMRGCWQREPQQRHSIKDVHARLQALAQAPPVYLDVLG
In series [10] the target is T1, BDNF/NT-3 growth factors receptor. Briefly: Inhibition of BDNF-induced TrkB (unknown origin) activation transfected in human SH-SY5Y cells assessed as decrease in PLCgamma1 phosphorylation incubated for 6 hrs followed by BDNF addition further incubated for 30 mins by Western blot analysis. It counts as cell-based. The method, boiled down:
as §1

T1 sequence (Q16620 32-822 limits assumed): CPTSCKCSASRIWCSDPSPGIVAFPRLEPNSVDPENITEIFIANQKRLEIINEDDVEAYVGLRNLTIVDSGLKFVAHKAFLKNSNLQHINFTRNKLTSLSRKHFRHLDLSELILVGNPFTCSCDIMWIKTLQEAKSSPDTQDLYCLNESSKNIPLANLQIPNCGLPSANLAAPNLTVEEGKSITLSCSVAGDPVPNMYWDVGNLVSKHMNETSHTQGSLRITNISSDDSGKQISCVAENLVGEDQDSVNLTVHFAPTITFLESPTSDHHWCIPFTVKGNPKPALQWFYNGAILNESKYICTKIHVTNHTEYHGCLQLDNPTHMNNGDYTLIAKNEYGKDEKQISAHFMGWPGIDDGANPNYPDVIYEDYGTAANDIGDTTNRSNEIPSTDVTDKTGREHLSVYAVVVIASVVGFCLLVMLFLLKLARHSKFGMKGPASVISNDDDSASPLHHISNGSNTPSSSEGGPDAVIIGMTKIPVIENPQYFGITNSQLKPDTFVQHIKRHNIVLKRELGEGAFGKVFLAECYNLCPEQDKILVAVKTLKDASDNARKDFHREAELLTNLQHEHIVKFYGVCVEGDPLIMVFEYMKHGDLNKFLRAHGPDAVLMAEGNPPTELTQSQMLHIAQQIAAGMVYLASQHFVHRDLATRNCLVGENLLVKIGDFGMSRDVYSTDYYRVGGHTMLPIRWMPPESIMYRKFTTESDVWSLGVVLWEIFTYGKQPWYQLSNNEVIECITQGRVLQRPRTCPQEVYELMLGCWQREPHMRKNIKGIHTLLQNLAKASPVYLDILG

Turning to `Cc1c(C#Cc2cnc3cnc(-c4ccc(N)cc4)cn23)cccc1C(=O)Nc1cc(CN2CCN(C)CC2)cc(C(C)C)c1`, the results for the concentration at 2 h in [1] and in [6] were 0.355 ng/mL and 33.2 ng/mL, respectively. The inhibition at 0.2 µM with SH-SY5Y [2] was 77.5%. The inhibition result (in series [3]; in the series on SH-SY5Y [4]; in series [10]) was “Dose-dependent effect” throughout. In addition, the concentration at 8 h in [5] came to 0.09 ng/mL. In the series on SH-SY5Y [7], at 0.008 µM the inhibition was 9.1%. For the same compound, in series [8], the Kp at 0.5 h was 6.4. For the same compound, in series [9], the pIC50 is 8.58.
